Reference: ChEMBL document CHEMBL2331093, “Synthesis and biological evaluation of novel propargyl amines as potential fluorine-18 labeled radioligands for detection of MAO-B activity” (Bioorg Med Chem, 2013)

Assays:
[1] = test system: Plasma; test: Metabolic stability in cynomolgus monkey plasma assessed as metabolite M4 retention time at 168 MBq, iv by HPLC analysis; type: ADME, organism-based, Macaca fascicularis; details: in vivo
[2] = test system: Plasma; test: Metabolic stability in cynomolgus monkey plasma assessed as metabolite M3 retention time at 168 MBq, iv by HPLC analysis; type: ADME, organism-based, Macaca fascicularis; details: in vivo
[3] = test system: Plasma; test: Metabolic stability in cynomolgus monkey plasma assessed as metabolite M2 retention time at 168 MBq, iv by HPLC analysis; type: ADME, organism-based, Macaca fascicularis; details: in vivo
[4] = test system: Plasma; test: Metabolic stability in cynomolgus monkey plasma assessed as metabolite M1 retention time at 168 MBq, iv by HPLC analysis; type: ADME, organism-based, Macaca fascicularis; details: in vivo
[5] = Drug uptake in cynomolgus monkey cortex at 168 MBq, iv by PET imaging; type: ADME, organism-based, Macaca fascicularis; details: in vivo
Outline: (§1)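 PET brain imaging in a cynomolgus monkey after injection of the fluorine-18 labeled radioligand; regional radioactivity uptake expressed as %SUV over time post injection.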

[6] = Drug uptake in cynomolgus monkey cerebellum at 168 MBq, iv by PET imaging; type: ADME, organism-based, Macaca fascicularis; details: in vivo; outline: as §1
[7] = test system: Thalamus; test: Drug uptake in cynomolgus monkey thalamus at 168 MBq, iv by PET imaging; type: ADME, organism-based, Macaca fascicularis; details: in vivo; outline: as §1
[8] = Drug uptake in cynomolgus monkey striatum at 168 MBq, iv by PET imaging; type: ADME, organism-based, Macaca fascicularis; details: in vivo; outline: as §1
[9] = test system: Brain; test: Drug uptake in cynomolgus monkey brain at 168 MBq, iv by PET imaging; type: ADME, organism-based, Macaca fascicularis; details: in vivo; outline: as §1
[10] = Drug uptake in human caudate nucleus at 4 MBq/200 ml after 90 mins by in vitro autoradiography in presence of MAO-A ligand pirlindole; type: ADME, tissue-based; details: 1.5 h
Outline: (§2)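 In vitro autoradiography with the fluorine-18 labeled radioligand on human postmortem brain tissue sections.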

[11] = Drug uptake in human caudate nucleus at 4 MBq/200 ml after 90 mins by in vitro autoradiography in presence of MAO-B inhibitor rasagiline; type: ADME, tissue-based; details: 1.5 h; outline: as §2
[12] = Drug uptake in human putamen at 4 MBq/200 ml after 90 mins by in vitro autoradiography in presence of MAO-A ligand pirlindole; type: ADME, tissue-based; details: 1.5 h; outline: as §2
[13] = Drug uptake in human putamen at 4 MBq/200 ml after 90 mins by in vitro autoradiography in presence of MAO-B inhibitor rasagiline; type: ADME, tissue-based; details: 1.5 h; outline: as §2
[14] = Drug uptake in human caudate nucleus at 4 MBq/200 ml after 90 mins by in vitro autoradiography in presence of MAO-B inhibitor L-deprenyl; type: ADME, tissue-based; details: 1.5 h; outline: as §2
[15] = Drug uptake in human putamen at 4 MBq/200 ml after 90 mins by in vitro autoradiography in presence of MAO-B inhibitor L-deprenyl; type: ADME, tissue-based; details: 1.5 h; outline: as §2
[16] = Drug uptake in human caudate nucleus at 4 MBq/200 ml after 90 mins by in vitro autoradiography; type: ADME, tissue-based; details: 1.5 h; outline: as §2
[17] = Drug uptake in human putamen at 4 MBq/200 ml after 90 mins by in vitro autoradiography; type: ADME, tissue-based; details: 1.5 h; outline: as §2
[18] = Drug uptake in human hippocampus at 4 MBq/200 ml after 90 mins by in vitro autoradiography in presence of MAO-A ligand pirlindole; type: ADME, tissue-based; details: 1.5 h; outline: as §2
[19] = Drug uptake in human thalamus at 4 MBq/200 ml after 90 mins by in vitro autoradiography in presence of MAO-A ligand pirlindole; type: ADME, tissue-based; details: 1.5 h; outline: as §2
[20] = Drug uptake in human hippocampus at 4 MBq/200 ml after 90 mins by in vitro autoradiography in presence of MAO-B inhibitor rasagiline; type: ADME, tissue-based; details: 1.5 h; outline: as §2
[21] = Drug uptake in human thalamus at 4 MBq/200 ml after 90 mins by in vitro autoradiography in presence of MAO-B inhibitor rasagiline; type: ADME, tissue-based; details: 1.5 h; outline: as §2
[22] = Drug uptake in human hippocampus at 4 MBq/200 ml after 90 mins by in vitro autoradiography in presence of MAO-B inhibitor L-deprenyl; type: ADME, tissue-based; details: 1.5 h; outline: as §2
[23] = Drug uptake in human thalamus at 4 MBq/200 ml after 90 mins by in vitro autoradiography in presence of MAO-B inhibitor L-deprenyl; type: ADME, tissue-based; details: 1.5 h; outline: as §2
[24] = Drug uptake in human hippocampus at 4 MBq/200 ml after 90 mins by in vitro autoradiography; type: ADME, tissue-based; details: 1.5 h; outline: as §2
[25] = Drug uptake in human thalamus at 4 MBq/200 ml after 90 mins by in vitro autoradiography; type: ADME, tissue-based; details: 1.5 h; outline: as §2
[26] = Metabolic stability in cynomolgus monkey plasma assessed as parent compound at 168 MBq, iv after 120 mins by HPLC analysis; type: ADME, organism-based, Macaca fascicularis; details: read-out: Stability
[27] = Metabolic stability in cynomolgus monkey plasma assessed as parent compound at 168 MBq, iv after 45 mins by HPLC analysis; type: ADME, organism-based, Macaca fascicularis; details: read-out: Stability
[28] = test system: Plasma; test: Metabolic stability in cynomolgus monkey plasma assessed as metabolite M5 retention time at 168 MBq, iv by HPLC analysis; type: ADME, organism-based, Macaca fascicularis; details: in vivo
[29] = test system: Cortex; test: Drug uptake in human cortex at 4 MBq/200 ml after 90 mins by in vitro autoradiography in presence of MAO-A ligand pirlindole; type: ADME, tissue-based; details: 1.5 h; outline: as §2
[30] = Drug uptake in human basal ganglia at 4 MBq/200 ml after 90 mins by in vitro autoradiography in presence of MAO-A ligand pirlindole; type: ADME; details: 1.5 h; outline: as §2
[31] = test system: Cortex; test: Drug uptake in human cortex at 4 MBq/200 ml after 90 mins by in vitro autoradiography in presence of MAO-B inhibitor rasagiline; type: ADME, tissue-based; details: 1.5 h; outline: as §2
[32] = Drug uptake in human basal ganglia at 4 MBq/200 ml after 90 mins by in vitro autoradiography in presence of MAO-B inhibitor rasagiline; type: ADME; details: 1.5 h; outline: as §2
[33] = test system: Cortex; test: Drug uptake in human cortex at 4 MBq/200 ml after 90 mins by in vitro autoradiography in presence of MAO-B inhibitor L-deprenyl; type: ADME, tissue-based; details: 1.5 h; outline: as §2
[34] = Drug uptake in human basal ganglia at 4 MBq/200 ml after 90 mins by in vitro autoradiography in presence of MAO-B inhibitor L-deprenyl; type: ADME; details: 1.5 h; outline: as §2
[35] = test system: Cortex; test: Drug uptake in human cortex at 4 MBq/200 ml after 90 mins by in vitro autoradiography; type: ADME, tissue-based; details: 1.5 h; outline: as §2
[36] = Drug uptake in human basal ganglia at 4 MBq/200 ml after 90 mins by in vitro autoradiography; type: ADME; details: 1.5 h; outline: as §2
[37] = Stability of the compound in PBS buffer at pH 7.4 up to 150 mins; type: physicochemical; details: pH 7.4, 2.5 h
[38] = target: T1, Amine oxidase [flavin-containing] B (Homo sapiens, UniProt P27338); test: Inhibition of recombinant human MAO-B assessed as inhibition of kynuramine oxidation by spectrophotometry
T1 sequence (P27338 whole entry): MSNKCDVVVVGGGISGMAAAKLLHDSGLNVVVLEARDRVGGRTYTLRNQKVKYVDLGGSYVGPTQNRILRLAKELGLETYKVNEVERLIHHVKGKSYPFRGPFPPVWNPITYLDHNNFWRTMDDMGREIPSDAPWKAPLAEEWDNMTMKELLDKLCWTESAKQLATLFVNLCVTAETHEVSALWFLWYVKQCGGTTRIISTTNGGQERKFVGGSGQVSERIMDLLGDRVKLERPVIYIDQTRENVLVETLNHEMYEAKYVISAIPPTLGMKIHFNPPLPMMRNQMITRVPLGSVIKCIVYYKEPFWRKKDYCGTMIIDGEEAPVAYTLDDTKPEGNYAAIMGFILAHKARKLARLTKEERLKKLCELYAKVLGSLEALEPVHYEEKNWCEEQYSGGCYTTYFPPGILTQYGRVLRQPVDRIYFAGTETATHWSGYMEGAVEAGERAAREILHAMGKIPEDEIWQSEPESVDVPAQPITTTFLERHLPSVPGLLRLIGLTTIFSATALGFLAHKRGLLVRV

[39] = target: T2, Amine oxidase [flavin-containing] A (Homo sapiens, UniProt P21397); test: Inhibition of recombinant human MAO-A assessed as inhibition of kynuramine oxidation by spectrophotometry
T2 sequence (P21397 whole entry): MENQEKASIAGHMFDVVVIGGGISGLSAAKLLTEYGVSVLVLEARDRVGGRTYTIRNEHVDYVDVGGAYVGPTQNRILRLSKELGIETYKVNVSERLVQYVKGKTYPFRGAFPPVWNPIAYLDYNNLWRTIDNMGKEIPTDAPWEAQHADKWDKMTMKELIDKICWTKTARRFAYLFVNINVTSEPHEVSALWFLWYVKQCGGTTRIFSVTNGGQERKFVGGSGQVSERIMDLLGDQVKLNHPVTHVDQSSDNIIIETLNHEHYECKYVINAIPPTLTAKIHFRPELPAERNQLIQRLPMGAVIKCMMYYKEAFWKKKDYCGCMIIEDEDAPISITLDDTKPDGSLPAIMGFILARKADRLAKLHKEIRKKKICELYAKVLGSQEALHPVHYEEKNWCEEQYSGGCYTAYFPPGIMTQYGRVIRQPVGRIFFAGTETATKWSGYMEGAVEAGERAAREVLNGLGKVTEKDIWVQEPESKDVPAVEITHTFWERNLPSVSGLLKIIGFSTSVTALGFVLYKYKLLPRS

C#CCN(C)[C@H](C[18F])CC(C)C
Retention_time [1]: 4.2 min
Retention_time [2]: 3.7 min
Retention_time [3]: 3.4 min
Retention_time [4]: 2 min
Drug uptake [5]: Not Active
Drug uptake [6]: Not Active
Drug uptake [7]: Active
Drug uptake [8]: Active
SUV [9]: 250%
Drug uptake [10]: Active
Drug uptake [11]: Not Active
Drug uptake [12]: Active
Drug uptake [13]: Not Active
Drug uptake [14]: Not Active
Drug uptake [15]: Not Active
Drug uptake [16]: Active
Drug uptake [17]: Active
Drug uptake [18]: Active
Drug uptake [19]: Active
Drug uptake [20]: Not Active
Drug uptake [21]: Not Active
Drug uptake [22]: Not Active
Drug uptake [23]: Not Active
Drug uptake [24]: Active
Drug uptake [25]: Active
remaining at 2 h [26]: 12%
remaining at 0.75 h [27]: 20%
Retention_time [28]: 6.2 min

C#CCN(C)[C@H](C[18F])Cc1ccco1
Drug uptake [18]: Active
Drug uptake [29]: Active
Drug uptake [19]: Active
Drug uptake [30]: Active
Drug uptake [20]: Not Active
Drug uptake [31]: Not Active
Drug uptake [21]: Not Active
Drug uptake [32]: Not Active
Drug uptake [22]: Not Active
Drug uptake [33]: Not Active
Drug uptake [23]: Not Active
Drug uptake [34]: Not Active
Drug uptake [35]: Active
Drug uptake [24]: Active
Drug uptake [25]: Active
Drug uptake [36]: Active

C#CCN(C)[C@H](C[19F])Cc1ccco1
Stability [37]: Stable

C#CCN(C)[C@H](C[19F])CC(C)C
Stability [37]: Stable

C#CCN(C)[C@H](CF)CC(C)C
IC50 [38]: 132 nM
IC50 [39]: > 2000 nM

C#CCN(C)[C@H](CF)CC(=C)C
IC50 [38]: 664 nM
IC50 [39]: > 2000 nM

C#CCN(C)[C@H](CF)Cc1ccco1
IC50 [38]: 208 nM
IC50 [39]: > 2000 nM
